Assay results reported in ChEMBL document CHEMBL1133468, “New diarylmethylpiperazines as potent and selective nonpeptidic delta opioid receptor agonists with increased In vitro metabolic stability” (J Med Chem, 2000).
pEC50, pIC50: −log10 of the molar value.

Legend:
[1] = biological target: T1, Delta-type opioid receptor (Homo sapiens, UniProt P41143); test: Binding affinity against human opioid receptor delta 1 using [125I]-[D-Ala2]-deltorphin II as radioligand
[2] = Maximal efficacy (Emax value); assay type: functional
In short: (§1)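 GTPγ35S binding on P2 membranes of HEK-293S cells stably expressing human δ receptor (9.7 pmol/mg protein). Filtration after 1 h. Stimulated binding set with 3 µM SNC-80. %Emax from 3-parameter logistic fit.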

[3] = biological target: Kappa-type opioid receptor (Homo sapiens, UniProt P41145); test: Binding affinity against cloned human Opioid receptor kappa 1 using [125I]-D-Pro10-dynorphin A[1-11] as radioligand
[4] = biological target: Mu-type opioid receptor (Homo sapiens, UniProt P35372); test: Binding affinity against cloned human Opioid receptor mu 1 using [125I]FK33824 as radioligand
[5] = biological target: T1, Delta-type opioid receptor; test: Agonist potency was measured using GTP gamma-[35S] binding assay
[6] = Metabolic stability at a concentration of 10 uM in rat liver microsomes after 1 hr incubation; assay type: ADME
In short: (§2)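 Substrate at 10 or 100 µM final (1% DMSO) with rat liver microsomes (0.4 mg/mL protein), 1 mM NADPH, 100 mM phosphate pH 7.4, 37 °C with gentle shaking, in duplicate. Reaction started by NADPH and stopped at 0 and 60 min with ice-cold acetonitrile. After centrifugation, supernatant analysed by LC-MS for % parent remaining. Controls omitted microsomes or NADPH.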

[7] = Metabolic stability at a concentration of 100 uM in rat liver microsomes after 1 hr incubation; assay type: ADME; in short: as §2
[8] = Emax value was determined; in short: as §1

Chain of Mu-type opioid receptor (P35372 whole entry): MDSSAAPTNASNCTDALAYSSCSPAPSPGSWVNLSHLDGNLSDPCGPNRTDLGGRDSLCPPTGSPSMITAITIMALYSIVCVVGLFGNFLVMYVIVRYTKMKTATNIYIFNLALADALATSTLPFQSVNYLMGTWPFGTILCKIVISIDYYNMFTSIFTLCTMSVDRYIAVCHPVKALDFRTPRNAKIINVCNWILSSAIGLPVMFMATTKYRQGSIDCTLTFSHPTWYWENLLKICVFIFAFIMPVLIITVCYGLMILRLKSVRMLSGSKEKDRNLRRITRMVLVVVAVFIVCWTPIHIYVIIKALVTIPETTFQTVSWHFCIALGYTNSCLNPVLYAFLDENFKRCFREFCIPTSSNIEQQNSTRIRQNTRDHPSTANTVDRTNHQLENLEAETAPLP
T1 sequence (P41143 whole entry): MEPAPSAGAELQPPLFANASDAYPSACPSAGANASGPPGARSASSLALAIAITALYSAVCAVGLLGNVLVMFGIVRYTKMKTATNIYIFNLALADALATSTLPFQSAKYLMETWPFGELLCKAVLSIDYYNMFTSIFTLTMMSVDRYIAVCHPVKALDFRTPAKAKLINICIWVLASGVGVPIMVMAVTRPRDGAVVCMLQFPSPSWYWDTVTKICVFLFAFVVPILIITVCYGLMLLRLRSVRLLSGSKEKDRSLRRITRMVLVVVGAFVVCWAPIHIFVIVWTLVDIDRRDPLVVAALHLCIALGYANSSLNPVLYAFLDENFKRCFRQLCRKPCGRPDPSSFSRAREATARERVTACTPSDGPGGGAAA
Chain of Kappa-type opioid receptor (P41145 whole entry): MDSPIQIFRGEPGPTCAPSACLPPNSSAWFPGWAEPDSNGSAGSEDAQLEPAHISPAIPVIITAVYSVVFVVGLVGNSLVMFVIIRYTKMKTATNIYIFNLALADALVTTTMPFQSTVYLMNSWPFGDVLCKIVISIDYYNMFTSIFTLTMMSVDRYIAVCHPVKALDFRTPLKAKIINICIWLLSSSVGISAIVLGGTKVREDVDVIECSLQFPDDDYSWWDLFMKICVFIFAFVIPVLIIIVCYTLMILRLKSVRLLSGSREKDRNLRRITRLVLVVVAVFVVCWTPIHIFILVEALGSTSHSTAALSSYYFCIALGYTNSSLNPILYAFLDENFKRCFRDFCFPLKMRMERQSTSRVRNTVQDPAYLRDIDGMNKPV

SMILES | pIC50 [1] | Emax [2] | pIC50 [3] | pIC50 [4] | pEC50 [5] | remaining at 1 h, 10 µM [6] | remaining at 1 h, 100 µM [7] | Emax [8]
CCC(CC)C(=O)c1ccc(C(c2ccccc2)N2CCNCC2)cc1 (centres undefined) | 7.00 | – | – | – | – | – | – | –
NC(=O)c1ccc(C(c2ccccc2)N2CCNCC2)cc1 (centres undefined) | 6.29 | – | – | – | – | – | – | –
CCN(CC)C(=O)c1ccc(C(c2ccccc2)N2CCN(C(C)=O)CC2)cc1 (centres undefined) | < 5.70 | – | – | – | – | – | – | –
CCN(CC)C(=O)c1ccc(C(c2ccc3ncccc3c2)N2CCNCC2)cc1 (centres undefined) | 7.21 | – | – | – | – | – | – | –
CN1CCc2cc(-c3ccc(C(c4ccccc4)N4CCNCC4)cc3)ccc2C1=O (centres undefined) | 5.78 | – | – | – | – | – | – | –
CCN(CC)C(=O)c1ccc(C(c2ccc3cc[nH]c3c2)N2CCNCC2)cc1 (centres undefined) | 8.17 | 105% | 5.40 | 5.65 | 7.35 | – | – | –
CCN(CC)C(=O)c1ccc(C(c2ccccc2)N2CCCNCC2)cc1 (centres undefined) | 7.71 | 96% | 5.34 | 5.64 | 6.52 | – | – | –
CCN(CC)C(=O)c1ccc(C(c2ccc(Cl)cc2)N2CCNCC2)cc1 (centres undefined) | 7.71 | 107% | < 5.00 | 5.27 | 6.95 | – | – | –
O=C(O)c1ccc(C(c2ccccc2)N2CCNCC2)cc1 (centres undefined) | 6.39 | – | – | – | – | – | – | –
CCN(CC)C(=O)c1ccc(C(c2cccc3c2OC(C)(C)C3)N2CCNCC2)cc1 (centres undefined) | 8.94 | 101% | < 5.12 | 6.11 | 8.15 | 43% | 93% | –
CCN(CC)C(=O)c1ccc(C(c2cccc3cnccc23)N2CCNCC2)cc1 (centres undefined) | 8.39 | 106% | < 5.00 | 5.83 | 7.26 | – | – | –
CCN(CC)S(=O)(=O)c1ccc(C(c2ccccc2)N2CCNCC2)cc1 (centres undefined) | 7.42 | 110% | – | – | 6.20 | – | – | –
CCN(CC)C(=O)c1ccc(C(C2CCCCC2)N2CCNCC2)cc1 (centres undefined) | 7.01 | – | 6.14 | 6.73 | – | – | – | –
CCN(CC)C(=O)c1ccc(C(c2ccccc2)C2CCNCC2)cc1 (centres undefined) | – | 97% | < 5.00 | < 5.00 | – | – | – | –
CCN(CC)C(=O)c1ccc(C(c2ccc(C)cc2)N2CCNCC2)cc1 (centres undefined) | 8.07 | 84% | < 5.00 | 5.15 | 7.11 | – | – | –
CN(C)C(=O)c1ccc(C(c2ccccc2)N2CCNCC2)cc1 (centres undefined) | 7.22 | – | – | – | – | – | – | –
N#Cc1ccc(C(c2ccccc2)N2CCNCC2)cc1 (centres undefined) | 5.89 | – | – | – | – | – | – | –
CCN(CC)C(=O)c1ccc(C(c2cccc3ccccc23)N2CCNCC2)cc1 (centres undefined) | 8.63 | 99% | 5.31 | 6.11 | 7.74 | – | – | –
CCCCN1CCN(C(c2ccccc2)c2ccc(C(=O)N(CC)CC)cc2)CC1 (centres undefined) | 7.54 | – | < 5.00 | 6.31 | – | – | – | –
C=CCN1C[C@H](C)N([C@H](c2ccc(C(=O)N(CC)CC)cc2)c2cccc(O)c2)C[C@H]1C | – | 98% | 7.70 | 8.68 | 9.92 | 4% | 59% | –
CCN(CC)Cc1ccc(C(c2ccccc2)N2CCNCC2)cc1 (centres undefined) | 6.26 | – | – | – | – | – | – | –
C=CCN1CCN(C(c2ccccc2)c2ccc(C(=O)N(CC)CC)cc2)CC1 (centres undefined) | 7.80 | 109% | 5.12 | 5.30 | 7.48 | – | – | –

SMILES | pIC50 [1] | Emax [2] | pIC50 [3] | pIC50 [4] | pEC50 [5] | remaining at 1 h, 10 µM [6] | remaining at 1 h, 100 µM [7] | Emax [8]
CCN(CC)C(=O)c1ccc(C(c2ccnc3ccccc23)N2CCNCC2)cc1 (centres undefined) | 6.88 | – | – | – | – | – | – | –
CCN(CC)C(=O)c1ccc(C(c2cccc(F)c2)N2CCNCC2)cc1 (centres undefined) | 8.35 | 97% | < 5.00 | 5.25 | 7.27 | – | – | –
CCN(CC)C(=O)c1ccc(C(c2ccc3ccccc3c2)N2CCNCC2)cc1 (centres undefined) | 8.12 | 110% | < 5.00 | 5.57 | 7.30 | – | – | –
CCN(CC)C(=O)c1ccc(C(c2ccccc2)N2CCOCC2)cc1 (centres undefined) | < 5.00 | – | – | – | – | – | – | –
CCN(CC)C(=O)c1ccc(C(c2cccc3cccnc23)N2CCNCC2)cc1 (centres undefined) | 9.29 | 104% | 5.15 | 6.20 | 8.44 | 52% | 83% | –
CCN(CC)C(=O)c1ccc(C(c2cccc(OC)c2)N2CC(C)(C)NCC2C)cc1 (centres undefined) | 8.07 | 100% | < 5.00 | 6.21 | 7.98 | – | – | –
CCN(CC)C(=O)c1ccc(C(c2cccc(OC)c2)N2CCNCC2)cc1 (centres undefined) | 7.61 | 109% | < 5.00 | 5.28 | 7.38 | – | – | –
CCNC(=O)c1ccc(C(c2ccccc2)N2CCNCC2)cc1 (centres undefined) | 6.76 | – | – | – | – | – | – | –
CCN(CC)C(=O)c1ccc(C(c2cccc(OC)c2)N2CC(C)NCC2(C)C)cc1 (centres undefined) | 7.27 | 94% | < 5.00 | 6.55 | 6.56 | – | – | –
CCN(CC)C(=O)c1ccc(C(c2ccccc2)N2CCN(CC3CC3)CC2)cc1 (centres undefined) | 7.45 | – | < 5.25 | 5.62 | – | – | – | –
COC(=O)c1ccc(C(c2ccccc2)N2CCNCC2)cc1 (centres undefined) | 6.51 | – | – | – | – | – | – | –
CCN(CC)C(=O)c1ccc(C(c2ccccc2)N2CCNCC2)cc1 (centres undefined) | – | 104% | – | – | – | 60% | 89% | –
CCN(CC)C(=O)c1ccc(C(c2ccc(OC)cc2)N2CCNCC2)cc1 (centres undefined) | 8.09 | 90% | < 5.00 | 5.34 | 6.73 | – | – | –
c1ccc(C(c2ccc(-c3nnn[nH]3)cc2)N2CCNCC2)cc1 (centres undefined) | 6.60 | – | – | – | – | – | – | –
C=CCN1C[C@H](C)N([C@H](c2ccc(C(=O)N(CC)CC)cc2)c2cccc(OC)c2)C[C@H]1C | – | 100% | – | – | – | – | – | –
CCN(CC)C(=O)c1ccc(C(c2ccccc2)N(C)CCNC)cc1 (centres undefined) | 7.04 | – | < 5.00 | 5.16 | – | – | – | –
CCN(CC)C(=O)c1ccc(C(c2ccccc2)N2CCCCC2)cc1 (centres undefined) | 5.65 | – | – | – | – | – | – | –
CC(C)(O)c1ccc(C(c2ccccc2)N2CCNCC2)cc1 (centres undefined) | 6.39 | – | – | – | – | – | – | –
CCN(CC)C(=O)c1ccc(C(c2ccccc2)N2CCN(C)CC2)cc1 (centres undefined) | 7.39 | 58% | 5.16 | < 5.00 | 6.68 | – | – | –
CCN(CC)C(=O)c1ccc(C(c2ccc3cccnc3c2)N2CCNCC2)cc1 (centres undefined) | 8.96 | – | 5.50 | 5.99 | 8.16 | – | – | 100%
CC(=O)c1ccc(C(c2ccccc2)N2CCNCC2)cc1 (centres undefined) | 5.98 | – | – | – | – | – | – | –
